# Assay results from article PMC9662946 (Clinical Cancer Research, 2022).
# Entries after “also recorded” stand apart in the source; their conditions may differ.
# What was measured:
# [1] = tested on: patients with advanced solid tumors; test: Phase I safety and tolerability: AEs, SAEs, DLTs; type: in vivo, human
# [2] = Plasma pharmacokinetics of AZD8186 and metabolite M1; type: in vivo, human; details: for Effect of the combination partner on the PK of AZD8186 (Cmax, AUC): drug–drug interaction analysis versus AZD8186 monotherapy
# [3] = tested on: pAKT (S473), pAKT (T308), pGSK3β; test: PD biomarkers of PI3Kβ inhibition in platelet-rich plasma; type: in vivo, human; details: pooled 60-mg and 120-mg BID monotherapy cohorts
# pAKT (S473) and pPRAS40 = test: IHC of paired tumor biopsies; type: in vivo, human; details: six patients, 120-mg BID monotherapy dose expansion
# Procedure, shortened: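 Paired fresh biopsies from patients with PTEN-deficient/mutated mCRPC or TNBC, taken at screening and in week 2 after ≥3 consecutive dosing days (preferably 2–4 h post-dose; days 11 or 12 on 5:2, days 11–14 continuous). IHC for pAKT (S473) and pPRAS40 on three non-consecutive sections. Digital image analysis scored membranous pAKT and cytosolic pPRAS40 intensity as H-scores, with percent change from baseline.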
# advanced solid tumors = test: Tumor response by RECIST 1.1; type: in vivo, human
# Procedure, shortened: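 Imaging at baseline and every 6 weeks (every 12 weeks for mCRPC) until discontinuation or consent withdrawal. Patients with measurable disease were classed as complete response, partial response, stable disease or progressive disease under RECIST 1.1. Results were summarised descriptively, with percent change from baseline in target lesions.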
# PI3Kβ = details: cited from earlier work
# [4] = combined with AZD8186, dose expansion
# [5] = combined with AZD8186, dose finding
# [6] = non-prostate cancer, dose finding
smiles,measurement,setting,value
"CC(=O)O[C@H]1CC[C@@]2(C)C(=CC[C@@H]3[C@@H]2CC[C@]2(C)C(c4cccnc4)=CC[C@@H]32)C1 [Abiraterone acetate, abiraterone acetate, reference compound]","Dose interruption of the combination partner, patients",[1]; [4],72.2%
same,"Dose reduction of the combination partner, patients",[1]; [4],33.3%
same,"Dose interruption of the combination partner, patients",[1]; [5],56.3%
same,"Dose reduction of the combination partner, patients",[1]; [5],18.8%
same,"Effect of the combination partner on the PK of AZD8186 (Cmax, AUC)",[2],little or no effect
"C[C@]12C=CC(=O)C=C1CC[C@@H]1[C@@H]2C(=O)C[C@@]2(C)[C@H]1CC[C@]2(O)C(=O)CO [prednisone, reference compound]","Dose interruption of the combination partner, patients",[1]; [4],77.8%
same,"Dose reduction of the combination partner, patients",[1]; [4],22.2%
same,"Dose interruption of the combination partner, patients",[1]; [5],56.3%
same,"Dose reduction of the combination partner, patients",[1]; [5],18.8%
"CNC(=O)c1cccc(-c2ccc3c(N4CCOC[C@@H]4C)nc(N4CCOC[C@@H]4C)nc3n2)c1 [Vistusertib, vistusertib, reference compound]","Dose interruption of the combination partner, patients",[1]; [5],60.0%
same,"Dose reduction of the combination partner, patients",[1]; [5],23.3%
same,"Effect of the combination partner on the PK of AZD8186 (Cmax, AUC)",[2],not affected
"C[C@@H](Nc1cc(F)cc(F)c1)c1cc(C(=O)N(C)C)cc2c(=O)cc(N3CCOCC3)oc12 [AZD8186, (R)-8-(1-(3,5-difluorophenylamino)ethyl)-N,N-dimethyl-2-morpholino-4-oxo-4H-chromene-6-carboxamide]",Any AE,[1]; dose expansion,19 (95.0) n (%)
same,Any AE causally related to AZD8186 only,[1]; dose expansion,11 (55.0) n (%)
same,Any AE leading to discontinuation of AZD8186,[1]; dose expansion,1 (5.0) n (%)
same,Any AE leading to dose modification of AZD8186,[1]; dose expansion,0 n (%)
same,Any SAE (including deaths),[1]; dose expansion,4 (20.0) n (%)
same,"Any SAE (including deaths), causally related to AZD8186 only",[1]; dose expansion,2 (10.0) n (%)
same,Any SAE causing discontinuation of AZD8186,[1]; dose expansion,0 n (%)
same,"Any SAE causing discontinuation of AZD8186, causally related to AZD8186 only",[1]; dose expansion,0 n (%)
same,Any grade ≥3 AE,[1]; dose expansion,8 (40.0) n (%)
same,Any grade ≥3 AE causally related to AZD8186 only,[1]; dose expansion,3 (15.0) n (%)
same,Death,[1]; dose expansion,0 n (%)
same,Death causally related to AZD8186 only,[1]; dose expansion,0 n (%)
same,"Dose interruption of AZD8186, patients",[1]; dose expansion,35.0%
same,"Dose reduction of AZD8186, patients",[1]; dose expansion,No dose reductions
same,"Anemia, grade ≥3 causally related AE, patients",[1]; dose finding,4.8%
same,Any AE,[1]; dose finding,63 (100.0) n (%)
same,Any AE causally related to AZD8186 only,[1]; dose finding,55 (87.3) n (%)
same,Any AE leading to discontinuation of AZD8186,[1]; dose finding,11 (17.5) n (%)
same,Any AE leading to dose modification of AZD8186,[1]; dose finding,10 (15.9) n (%)
same,Any SAE (including deaths),[1]; dose finding,23 (36.5) n (%)
same,"Any SAE (including deaths), causally related to AZD8186 only",[1]; dose finding,10 (15.9) n (%)
same,Any SAE causing discontinuation of AZD8186,[1]; dose finding,6 (9.5) n (%)
same,"Any SAE causing discontinuation of AZD8186, causally related to AZD8186 only",[1]; dose finding,5 (7.9) n (%)
same,Any grade ≥3 AE,[1]; dose finding,39 (61.9) n (%)
same,Any grade ≥3 AE causally related to AZD8186 only,[1]; dose finding,20 (31.7) n (%)
same,"Aspartate aminotransferase increase, grade ≥3 causally related AE, patients",[1]; dose finding,4.8%
same,"Colitis, grade ≥3 causally related AE, patients",[1]; dose finding,4.8%
same,Death,[1]; dose finding,0 n (%)
same,Death causally related to AZD8186 only,[1]; dose finding,0 n (%)
same,"Diarrhea, AE causally related to AZD8186, patients",[1]; dose finding,41.3%
same,"Fatigue, AE causally related to AZD8186, patients",[1]; dose finding,22.2%
same,"Hypophosphatemia, grade ≥3 causally related AE, patients",[1]; dose finding,4.8%
same,"Maculo-papular rash, grade ≥3 causally related AE, patients",[1]; dose finding,4.8%
same,"Nausea, AE causally related to AZD8186, patients",[1]; dose finding,27.0%
same,"Vomiting, AE causally related to AZD8186, patients",[1]; dose finding,23.8%
same,"Dose interruption of AZD8186, patients","[1]; dose finding, whole arm",49.2%
same,"Dose interruption of AZD8186 related to AEs, patients","[1]; dose finding, whole arm",38.1%
same,"Dose reduction of AZD8186, patients","[1]; dose finding, whole arm",17.5%
same,Tolerability,"[1]; monotherapy dose expansion, 60-mg BID (5:2) and 120-mg BID (continuous)",well tolerated
same,Patients who experienced a DLT,"[1]; monotherapy dose finding, 53 evaluable for DLTs",7.5%
same,half-life,"[2]; human, plasma, oral, terminal elimination half-life, overall range, after a single dose",1.4 to 13.8 h
same,Effect on the PK of abiraterone acetate,[2]; in vivo,little effect
same,Cmax and AUC versus dose,[2]; single- and multiple-dose administration,dose proportional; also recorded: increased with dose
same,"pAKT (S473), pAKT (T308), and pGSK3β in platelet-rich plasma",[3],Substantial reductions
same,Patients with substantial reduction in pAKT (S473) membrane fraction,pAKT (S473) and pPRAS40,all six patients
same,Patients with substantial reduction in pPRAS40,pAKT (S473) and pPRAS40,five of the six patients
same,Duration of RECIST 1.1 partial response,advanced solid tumors; dose finding,372 days
same,"RECIST 1.1 best objective response stable disease, patients",advanced solid tumors; [6],38.9%
same,"RECIST 1.1 disease progression, patients",advanced solid tumors; [6],55.6%
same,"RECIST 1.1 confirmed partial response, patients","advanced solid tumors; non-prostate cancer, dose finding (120-mg BID; 2:5)",5.6%
same,"RECIST 1.1 disease progression, patients","advanced solid tumors; prostate cancer, dose expansion",25.0%
same,"RECIST 1.1 best objective response stable disease, patients","advanced solid tumors; prostate cancer, dose finding",37.5%
same,"RECIST 1.1 disease progression, patients","advanced solid tumors; prostate cancer, dose finding",62.5%
same,IC50,PI3Kβ,4 nM
